Among the data in ChEMBL document CHEMBL1140057, “Design, synthesis, and evaluation of novel organophosphorus inhibitors of bacterial ureases” (J Med Chem, 2008) are Ki and IC50 values, retold here.

As a reminder, the Ki is the dissociation constant of the complex between target and ligand, obtained from inhibition or displacement. One may read the IC50 as the concentration at which inhibition is half-maximal.

The nature of assay [1]: Inhibition of Bacillus pasteurii CCM 2056 urease by steady state kinetic study. Also noted: species or system Sporosarcina pasteurii. The gist of the method: (§1)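 Assay at 30 °C in 3 mM phosphate pH 7.0 with 2-100 mM urea. Ammonia read by Berthelot indophenol at 650 nm. Enzyme-inhibitor preincubated 30 min before urea, or diluted 30-fold from a concentrated mix. Ki* from linear regression, triplicates.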

Another assay has as its target Urease (Helicobacter pylori, UniProt Q0PXQ5). Nature of the assay: Inhibition of Helicobacter pylori urease.
Assay [2] can be described thus: Inhibition of Proteus vulgaris CCM 1956 urease by steady state kinetic study. The method, boiled down:
as §1

A short description of assay [3]: Inhibition of Klebsiella aerogenes urease.

Chain of Urease (Q0PXQ5 whole entry): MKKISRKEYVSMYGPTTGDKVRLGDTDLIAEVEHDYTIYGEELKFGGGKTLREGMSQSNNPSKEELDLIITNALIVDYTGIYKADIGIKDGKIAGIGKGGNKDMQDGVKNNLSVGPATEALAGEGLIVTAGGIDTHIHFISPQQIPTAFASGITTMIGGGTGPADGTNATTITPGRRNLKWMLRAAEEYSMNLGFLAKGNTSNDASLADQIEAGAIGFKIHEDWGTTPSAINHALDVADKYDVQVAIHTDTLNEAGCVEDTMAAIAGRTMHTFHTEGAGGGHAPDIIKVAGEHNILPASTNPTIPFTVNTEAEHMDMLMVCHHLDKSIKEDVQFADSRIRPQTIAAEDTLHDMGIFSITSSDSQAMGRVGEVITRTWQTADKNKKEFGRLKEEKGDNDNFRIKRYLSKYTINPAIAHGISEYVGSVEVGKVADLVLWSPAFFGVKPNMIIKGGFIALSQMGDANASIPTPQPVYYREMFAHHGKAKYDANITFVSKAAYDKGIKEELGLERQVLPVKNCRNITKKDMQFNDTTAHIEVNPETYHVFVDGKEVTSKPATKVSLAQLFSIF

Regarding `NP(N)(=O)Oc1ccccc1` [PHENYL PHOSPHORDIAMIDATE], the Ki in assay [1] turned out to be 0.0006 µM.
Compound `NCC(=O)NCC(=O)NO` gave an IC50 at Urease of 0.79 µM.
On to `CC(C)[C@H](N)C(=O)NCP(C)(=O)O`, for which, in assay [1], the IC50 worked out at 485 µM and the Ki was determined as 120 µM. Further, in assay [2], the IC50 came to 617 µM and the affinity corresponds to a Ki of 208 µM.
For `CNCP(C)(=O)O` [METHYL((METHYLAMINO)METHYL)PHOSPHINIC ACID], in that order: 60 µM, 18 µM, 153 µM and 27 µM.
For `CP(O)(=S)CNC(=O)CNC(=O)OCc1ccccc1` (configuration not stated), in that order: 1.8 µM, 0.17 µM, 3.1 µM and 0.45 µM.
The matching figures for `CP(=O)(O)CNC(=O)OCc1ccccc1`: 123 µM, 43 µM, 319 µM and 65 µM.
Consider `CP(=O)(O)CNC(=O)[C@@H](N)Cc1ccccc1`, for which the IC50 in assay [1] was determined as 600 µM; in assay [2], 754 µM. Moreover, the Ki was determined as 215 µM in assay [1] and 176 µM in assay [2].
The matching figures for `CP(=O)(O)CNC(=O)CN`: 60 µM, 86 µM, 21 µM and 30 µM.
The matching figures for `CP(=O)(O)CNC(=O)[C@@H](N)COCc1ccccc1`: 80 µM, 183 µM, 25 µM and 32.6 µM.
In assay [1], `CP(=O)(O)CN` [AMINOMETHYL(METHYL)PHOSPHINIC ACID] yielded an IC50 of 1100 µM and a Ki of 340 µM. Moreover, in assay [2], half-maximal inhibition (IC50) was put at 2530 µM and the Ki turned out to be 425 µM.
With `CC(=O)NO` [ACETOHYDROXAMIC ACID], in assay [3], the affinity, expressed as Ki, was 2.6 µM.
On to `CP(O)(=S)CNC(=O)OCc1ccccc1` (configuration not stated), for which the IC50 turned out to be 112 µM in assay [1] and 158 µM in assay [2]. The Ki in assay [1] was 17.5 µM; in assay [2], 14 µM.
On to `CP(=O)(O)CNC(=O)[C@@H](N)CO`, for which, in assay [1], the IC50 is 150 µM and the Ki came out at 37 µM. In assay [2], it took 342 µM to reach half-maximal inhibition (IC50) and the Ki worked out at 41 µM.
For `CP(=O)(O)CNC(=O)CNC(=O)OCc1ccccc1`, in that order: 450 µM, 135 µM, 640 µM and 178 µM.
